We go through 19 molecules from ChEMBL document CHEMBL1157295, “Polyacylated oligosaccharides from medicinal Mexican morning glory species as antibacterials and inhibitors of multidrug resistance in Staphylococcus aureus” (2006).

Holding throughout (type): functional
Test [1] has as its system Staphylococcus aureus. Kind of test: Antimicrobial activity against TetK multidrug efflux pump possessing Staphylococcus aureus XU-212 by standard microdilution method. In short, it runs like this:
(§1)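 Broth microdilution per NCCLS guidelines, at least in duplicate, in cation-adjusted Mueller-Hinton broth (20 mg/L Ca2+, 10 mg/L Mg2+). Strains were grown first on nutrient agar. Inoculum of 5 × 10^5 cfu was set in 0.9% saline against a McFarland standard. Compounds were dissolved in DMSO and given as 2-fold serial dilutions, final 1–512 µg/mL, with at most 3.125% v/v DMSO. MIC is the lowest concentration showing no visible growth.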

The test system of test [2] is Staphylococcus aureus. Kind of test: Antimicrobial activity against epidemic methicillin-resistant Staphylococcus aureus 15 by standard microdilution method. An outline of the steps: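 Broth microdilution following NCCLS guidelines, at least in duplicate, against EMRSA-15 (mecA) precultured on nutrient agar. Medium was cation-adjusted Mueller-Hinton broth with 20 mg/L Ca2+ and 10 mg/L Mg2+. Inoculum was 5 × 10^5 cfu in 0.9% saline, set against a McFarland standard. Compounds were dissolved in DMSO (final ≤3.125% v/v) and tested at 1–512 µg/mL in 2-fold series. MIC was the lowest concentration with no visible growth.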

In test [3] the test system is Staphylococcus aureus. Kind of test: Antimicrobial activity against Staphylococcus aureus ATCC 25923 by standard microdilution method. An outline of the steps:
as §1
For orientation: In broth dilution the organism is exposed to a series of concentrations in liquid medium.

In brackets after ≈: the same amount, converted by molar mass.

A word on the MIC: it is the smallest concentration in the dilution series that meets the test's criterion for growth inhibition. Higher therefore signals a less susceptible organism. Turning to `CCn1cc(C(=O)O)c(=O)c2cc(F)c(N3CCNCC3)cc21` [NORFLOXACIN], the minimal inhibitory concentration (MIC) stood at 16 µg/mL (≈ 50.1 µM) against Staphylococcus aureus [1], 0.5 µg/mL (≈ 1.57 µM) against Staphylococcus aureus [2] and 2 µg/mL (≈ 6.26 µM) against Staphylococcus aureus [3].
In the same order, the values of `C/C=C(\C)C(=O)O[C@H]1[C@H](O)[C@@H](O)[C@H](O[C@@H]2[C@H]3OC(=O)CCCCCCCCC[C@H](CCCCC)O[C@@H]4O[C@H](C)[C@@H](O)[C@H](O)[C@H]4O[C@@H]4O[C@H](CO)[C@@H](OC(=O)[C@H](C)[C@@H](C)O)[C@H](O)[C@H]4O[C@H](O[C@H]2C)[C@@H]3OC(=O)[C@@H](C)CC)O[C@@H]1C` [ORIZABIN IX] are over 512 µg/mL, 256 µg/mL (≈ 228 µM) and over 512 µg/mL.
For `C/C=C(\C)C(=O)O[C@H]1[C@H](O)[C@@H](O)[C@H](O[C@@H]2[C@H]3OC(=O)CCCCCCCCC[C@H](CCCCC)O[C@@H]4O[C@H](C)[C@@H](O)[C@H](O)[C@H]4O[C@@H]4O[C@H](COC(=O)[C@@H](C)[C@H](C)O)[C@@H](O)[C@H](O)[C@H]4O[C@H](O[C@H]2C)[C@@H]3OC(=O)C(C)C)O[C@@H]1C` [ORIZABIN XIII], the minimal inhibitory concentration (MIC) is 32 µg/mL (≈ 28.9 µM) with Staphylococcus aureus [1], 8 µg/mL (≈ 7.22 µM) in the test on Staphylococcus aureus [2] and 8 µg/mL (≈ 7.22 µM) in the test with Staphylococcus aureus [3].
Take `C/C=C(\C)C(=O)O[C@H]1[C@H](O)[C@@H](O)[C@H](O[C@@H]2[C@H]3OC(=O)CCCCCCCCC[C@H](CCCCC)O[C@@H]4O[C@H](C)[C@@H](O)[C@H](O)[C@H]4O[C@@H]4O[C@H](COC(=O)[C@H](C)[C@@H](C)O)[C@@H](O)[C@H](O)[C@H]4O[C@H](O[C@H]2C)[C@@H]3OC(=O)C(C)C)O[C@@H]1C` [ORIZABIN XII]: the values for the minimum inhibitory concentration (MIC) against Staphylococcus aureus [1], against Staphylococcus aureus [2] and against Staphylococcus aureus [3] were over 512 µg/mL, 512 µg/mL (≈ 462 µM) and over 512 µg/mL, respectively.
In the case of `C/C=C(\C)C(=O)O[C@H]1[C@H](O)[C@@H](O)[C@H](O[C@@H]2[C@H]3OC(=O)CCCCCCCCC[C@H](CCCCC)O[C@@H]4O[C@H](C)[C@@H](O)[C@H](O)[C@H]4O[C@@H]4O[C@H](COC(=O)[C@@H](C)CC)[C@@H](O)[C@H](O)[C@H]4O[C@H](O[C@H]2C)[C@@H]3OC(=O)[C@H](C)[C@@H](C)O)O[C@@H]1C` [ORIZABIN XIV], the minimum inhibitory concentration (MIC) was 64 µg/mL (≈ 57.1 µM) against Staphylococcus aureus [1], 8 µg/mL (≈ 7.13 µM) against Staphylococcus aureus [2] and 16 µg/mL (≈ 14.3 µM) against Staphylococcus aureus [3].
In the same order, the values of `CCCCC[C@H]1CCCCCCCCCC(=O)O[C@@H]2[C@@H](O[C@@H]3O[C@H](C)[C@@H](OC(=O)[C@@H](C)CC)[C@H](O)[C@H]3O)[C@H](C)O[C@@H](O[C@H]3[C@H](O[C@H]4[C@H](O1)O[C@H](C)[C@@H](O)[C@@H]4O)O[C@H](COC(=O)[C@@H](C)CC)[C@@H](O)[C@@H]3O)[C@@H]2OC(=O)[C@@H](C)[C@H](C)O` [ORIZABIN XIX] are 512 µg/mL (≈ 456 µM), 256 µg/mL (≈ 228 µM) and 128 µg/mL (≈ 114 µM).
The matching figures for `C/C=C(\C)C(=O)O[C@H]1[C@H](O)[C@@H](O)[C@H](O[C@@H]2[C@H]3OC(=O)CCCCCCCCC[C@H](CCCCC)O[C@@H]4O[C@H](C)[C@@H](O)[C@H](O)[C@H]4O[C@@H]4O[C@H](COC(=O)C(C)C)[C@@H](O)[C@H](O)[C@H]4O[C@H](O[C@H]2C)[C@@H]3OC(=O)[C@@H](C)[C@H](C)O)O[C@@H]1C` [ORIZABIN XI]: 32 µg/mL (≈ 28.9 µM), 4 µg/mL (≈ 3.61 µM) and 16 µg/mL (≈ 14.4 µM).
Take `CCCCC[C@H]1CCCCCCCCCC(=O)O[C@@H]2[C@@H](O[C@@H]3O[C@H](C)[C@@H](OC(=O)[C@@H](C)CC)[C@H](O)[C@H]3O)[C@H](C)O[C@@H](O[C@H]3[C@H](O[C@H]4[C@H](O1)O[C@H](C)[C@@H](O)[C@@H]4O)O[C@H](COC(=O)[C@@H](C)CC)[C@@H](O)[C@@H]3O)[C@@H]2OC(=O)[C@H](C)[C@@H](C)O` [ORIZABIN XVIII]: the MIC in the test with Staphylococcus aureus [1] came to 64 µg/mL (≈ 57 µM); in the test on Staphylococcus aureus [2], 64 µg/mL (≈ 57 µM); in the test with Staphylococcus aureus [3], 32 µg/mL (≈ 28.5 µM).
Consider `C/C=C(\C)C(=O)O[C@H]1[C@H](O)[C@@H](O)[C@H](O[C@@H]2[C@H]3OC(=O)CCCCCCCCC[C@H](CCCCC)O[C@@H]4O[C@H](C)[C@@H](O)[C@H](O)[C@H]4O[C@@H]4O[C@H](COC(=O)[C@@H](C)[C@H](C)O)[C@@H](O)[C@H](O)[C@H]4O[C@H](O[C@H]2C)[C@@H]3OC(=O)[C@@H](C)CC)O[C@@H]1C` [ORIZABIN XVII], for which the minimal inhibitory concentration (MIC) with Staphylococcus aureus [1] is 32 µg/mL (≈ 28.5 µM); against Staphylococcus aureus [2], 8 µg/mL (≈ 7.13 µM); with Staphylococcus aureus [3] it was 8 µg/mL (≈ 7.13 µM).
For the molecule `C/C=C(\C)C(=O)O[C@H]1[C@H](O)[C@@H](O)[C@H](O[C@@H]2[C@H]3OC(=O)CCCCCCCCC[C@H](CCCCC)O[C@@H]4O[C@H](C)[C@@H](O)[C@H](O)[C@H]4O[C@@H]4O[C@H](COC(=O)[C@H](C)[C@@H](C)O)[C@@H](O)[C@H](O)[C@H]4O[C@H](O[C@H]2C)[C@@H]3OC(=O)[C@@H](C)CC)O[C@@H]1C` [ORIZABIN XVI], the MIC in the test with Staphylococcus aureus [1] was found to be 128 µg/mL (≈ 114 µM); against Staphylococcus aureus [2], 8 µg/mL (≈ 7.13 µM); in the test with Staphylococcus aureus [3], 8 µg/mL (≈ 7.13 µM).
Regarding `C/C=C(\C)C(=O)O[C@H]1[C@H](O)[C@@H](O)[C@H](O[C@@H]2[C@H]3OC(=O)CCCCCCCCC[C@H](CCCCC)O[C@@H]4O[C@H](C)[C@@H](O)[C@H](O)[C@H]4O[C@@H]4O[C@H](COC(=O)[C@@H](C)CC)[C@@H](O)[C@H](O)[C@H]4O[C@H](O[C@H]2C)[C@@H]3OC(=O)[C@@H](C)[C@H](C)O)O[C@@H]1C` [ORIZABIN XV], the values for the minimum inhibitory concentration (MIC) in the test on Staphylococcus aureus [1], in the test on Staphylococcus aureus [2] and in the test on Staphylococcus aureus [3] were 512 µg/mL (≈ 457 µM), 16 µg/mL (≈ 14.3 µM) and 128 µg/mL (≈ 114 µM), respectively.
The matching figures for `CCCCC[C@H]1CCCCCCCCCC(=O)O[C@@H]2[C@@H](O[C@@H]3O[C@H](C)[C@@H](OC(=O)[C@@H](C)CC)[C@H](O)[C@H]3O)[C@H](C)O[C@@H](O[C@H]3[C@H](O[C@H]4[C@H](O1)O[C@H](C)[C@@H](O)[C@@H]4O)O[C@H](COC(=O)[C@@H](C)[C@H](C)O)[C@@H](O)[C@@H]3O)[C@@H]2OC(=O)[C@@H](C)CC` [ORIZABIN XXI]: 64 µg/mL (≈ 57 µM), 16 µg/mL (≈ 14.2 µM) and 8 µg/mL (≈ 7.12 µM).
Turning to `CCCCC[C@H]1CCCCCCCCCC(=O)O[C@@H]2[C@@H](O[C@@H]3O[C@H](C)[C@@H](OC(=O)[C@@H](C)CC)[C@H](O)[C@H]3O)[C@H](C)O[C@@H](O[C@H]3[C@H](O[C@H]4[C@H](O1)O[C@H](C)[C@@H](O)[C@@H]4O)O[C@H](COC(=O)[C@H](C)[C@@H](C)O)[C@@H](O)[C@@H]3O)[C@@H]2OC(=O)[C@@H](C)CC` [ORIZABIN XX], the minimal inhibitory concentration (MIC) is over 512 µg/mL in the test with Staphylococcus aureus [1], 32 µg/mL (≈ 28.5 µM) against Staphylococcus aureus [2] and 64 µg/mL (≈ 57 µM) in the test on Staphylococcus aureus [3].
For `C/C=C(\C)C(=O)O[C@H]1[C@H](O)[C@@H](O)[C@H](O[C@@H]2[C@H]3OC(=O)CCCCCCCCC[C@H](CCCCC)O[C@@H]4O[C@H](C)[C@@H](O)[C@H](O)[C@H]4O[C@@H]4O[C@H](COC(=O)C(C)C)[C@@H](O)[C@H](O)[C@H]4O[C@H](O[C@H]2C)[C@@H]3OC(=O)[C@H](C)[C@@H](C)O)O[C@@H]1C` [ORIZABIN X], the minimal inhibitory concentration (MIC) in the test on Staphylococcus aureus [1] worked out at 32 µg/mL (≈ 28.9 µM); with Staphylococcus aureus [2], 4 µg/mL (≈ 3.61 µM); against Staphylococcus aureus [3], 16 µg/mL (≈ 14.4 µM).
The matching figures for `CCCCC[C@H]1CCCCCCCCCC(=O)O[C@@H]2[C@@H](O[C@@H]3O[C@H](C)[C@@H](O)[C@H](O)[C@H]3O)[C@H](C)O[C@@H](O[C@H]3[C@H](O[C@H]4[C@H](O1)O[C@H](C)[C@@H](O)[C@@H]4O)O[C@H](CO)[C@@H](O)[C@@H]3O)[C@@H]2OC(=O)[C@@H](C)CC` [SCAMMONIN II]: 512 µg/mL (≈ 545 µM), 128 µg/mL (≈ 136 µM) and 256 µg/mL (≈ 273 µM).
The matching figures for `C/C=C(\C)C(=O)O[C@H]1[C@H](O)[C@@H](O)[C@H](O[C@@H]2[C@H]3OC(=O)CCCCCCCCC[C@H](CCCCC)O[C@@H]4O[C@H](C)[C@@H](O)[C@H](O)[C@H]4O[C@@H]4O[C@H](CO)[C@@H](O)[C@H](O)[C@H]4O[C@H](O[C@H]2C)[C@@H]3OC(=O)[C@@H](C)CC)O[C@@H]1C` [SCAMMONIN I]: 128 µg/mL (≈ 125 µM), 32 µg/mL (≈ 31.3 µM) and 32 µg/mL (≈ 31.3 µM).
For `CN(C)[C@@H]1C(O)=C(C(N)=O)C(=O)[C@@]2(O)C(O)=C3C(=O)c4c(O)cccc4[C@@](C)(O)[C@H]3C[C@@H]12` [TETRACYCLINE], the MIC with Staphylococcus aureus [1] is 64 µg/mL (≈ 144 µM); against Staphylococcus aureus [2], 0.15 µg/mL (≈ 0.338 µM); against Staphylococcus aureus [3] it was 0.08 µg/mL (≈ 0.18 µM).
The matching figures for `CCCCC[C@H]1CCCCCCCCCC(=O)O[C@H]2[C@H](O[C@H]3[C@H](O[C@H]4[C@H](O1)O[C@H](C)[C@H](O)[C@@H]4O)O[C@H](CO)[C@@H](O)[C@@H]3O)O[C@H](C)[C@@H](O)[C@@H]2O` [TRICOLORIN F]: over 512 µg/mL, over 512 µg/mL and over 512 µg/mL.
For the molecule `CCCCC[C@H](CCCCCCCCCC(=O)OC[C@H]1O[C@H]2O[C@H]3[C@H](O[C@@H](CCCCC)CCCCCCCCCC(=O)O[C@H]4[C@H](O[C@@H]2[C@@H](O)[C@@H]1O)O[C@H](C)[C@@H](O)[C@@H]4O)O[C@H](C)[C@H](O)[C@@H]3O)O[C@@H]1O[C@H](C)[C@H](O)[C@H](O)[C@H]1O[C@@H]1O[C@H](CO)[C@@H](O)[C@H](O)[C@H]1O[C@@H]1O[C@H](C)[C@@H](O)[C@H](O)[C@H]1O` [TRICOLORIN J], the MIC against Staphylococcus aureus [1], with Staphylococcus aureus [2] and against Staphylococcus aureus [3] was over 256 µg/mL throughout.
